The target in the experiment is T1, Uridine-cytidine kinase 2 (Homo sapiens, UniProt Q9BZX2).
T1 sequence (Q9BZX2 whole entry): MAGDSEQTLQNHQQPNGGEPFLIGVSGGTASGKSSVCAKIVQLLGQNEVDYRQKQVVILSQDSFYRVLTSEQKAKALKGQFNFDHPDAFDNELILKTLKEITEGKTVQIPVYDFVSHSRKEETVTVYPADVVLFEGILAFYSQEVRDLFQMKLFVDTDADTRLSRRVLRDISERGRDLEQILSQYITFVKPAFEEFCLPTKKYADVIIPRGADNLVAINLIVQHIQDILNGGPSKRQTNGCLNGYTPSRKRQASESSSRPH
The experiment is described as follows: Inhibition of C-terminally His6-tagged human UCK2 expressed in Escherichia coli BL21(DE3) cells incubated for 15 mins before ATP addition and measured after 60 mins by ADP-Glo kinase assay. The method, boiled down:
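His6-tagged UCK2 (C-terminal tag), purified by Ni-NTA then ion exchange; UCK2 phosphorylates uridine with ATP and ADP-Glo measures the ADP formed, after depleting leftover ATP, as luciferase luminescence. Run in 1536-well format with 0.5 mg/mL BSA, DMSO up to 3%. Primary screen at 33 μM with hit cut-off of 3 SD of the negative control. Confirmation used 8 half-log concentrations, 0.05–167 µM.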
For orientation: In ADP-Glo the light output rises with the ADP produced.

For the compound `Cc1ccccc1NC(=O)CSCn1[nH]nc2c(=O)nc(Cc3ccc(F)cc3)nc1-2`, the IC50 (usually the concentration that gives 50% inhibition) came to 137 µM.

The values are drawn from BindingDB's records for doi:10.1016/j.bmcl.2019.08.010 (Stanford University, 2019).
